# From the M2OR odorant receptor database
# Experiments:
# Conditions in all cases: stereoisomer not certain
# Or5p57 (Mus musculus) = Or5p57 (Mus musculus) (UniProt Q8VEZ0)
# Procedure, shortened: (§1)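 Whether a receptor–molecule pair is responsive (active) rests on the original authors' judgment that its measured signal was statistically different from baseline. Pairs without that judgment are non-responsive (inactive). Sources used varied assay methods, commonly transient luciferase assays in mammalian cell lines.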
# Or5an6 (Mus musculus) = Or5an6 (Mus musculus) (UniProt Q8VFV4)
# Chain of Or5an6 (Mus musculus) (Q8VFV4 whole entry): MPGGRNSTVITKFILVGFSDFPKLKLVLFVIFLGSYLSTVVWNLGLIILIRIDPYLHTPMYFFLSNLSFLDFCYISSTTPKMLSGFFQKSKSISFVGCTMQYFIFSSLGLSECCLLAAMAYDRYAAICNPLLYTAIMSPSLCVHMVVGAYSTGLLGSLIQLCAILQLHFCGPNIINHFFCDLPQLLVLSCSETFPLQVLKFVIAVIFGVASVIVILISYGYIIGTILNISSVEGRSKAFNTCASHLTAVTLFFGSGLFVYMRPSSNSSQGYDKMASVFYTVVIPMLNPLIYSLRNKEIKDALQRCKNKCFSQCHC
# Procedure, shortened: as §1
# Or1m1 (Mus musculus) = molecular target: T1, Or1m1 (Mus musculus) (UniProt Q8VFM9)
# T1 sequence (whole entry): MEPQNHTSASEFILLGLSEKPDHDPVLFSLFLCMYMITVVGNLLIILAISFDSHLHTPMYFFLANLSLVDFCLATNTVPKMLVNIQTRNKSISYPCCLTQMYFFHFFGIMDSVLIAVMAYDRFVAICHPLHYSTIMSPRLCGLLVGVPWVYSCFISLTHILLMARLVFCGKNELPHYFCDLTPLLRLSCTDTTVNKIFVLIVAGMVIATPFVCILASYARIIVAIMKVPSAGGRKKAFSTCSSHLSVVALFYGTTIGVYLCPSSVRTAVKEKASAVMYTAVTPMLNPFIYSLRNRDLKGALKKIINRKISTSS
# Procedure, shortened: as §1
# Or2c1 (Mus musculus) = molecular target: T2, Or2c1 (Mus musculus) (UniProt P23275)
# T2 sequence (whole entry): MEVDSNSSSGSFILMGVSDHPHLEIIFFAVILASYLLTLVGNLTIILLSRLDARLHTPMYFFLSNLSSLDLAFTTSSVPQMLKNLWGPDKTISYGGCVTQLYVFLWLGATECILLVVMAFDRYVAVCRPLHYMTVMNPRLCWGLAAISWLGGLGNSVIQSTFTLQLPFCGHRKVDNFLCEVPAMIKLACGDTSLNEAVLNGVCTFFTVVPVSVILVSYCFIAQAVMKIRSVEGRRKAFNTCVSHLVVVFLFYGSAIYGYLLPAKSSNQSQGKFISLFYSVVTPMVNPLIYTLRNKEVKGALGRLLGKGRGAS
# Procedure, shortened: as §1
# Or5ar1 (Mus musculus) = molecular target: T3, Or5ar1 (Mus musculus) (UniProt Q8VGS3)
# T3 sequence (whole entry): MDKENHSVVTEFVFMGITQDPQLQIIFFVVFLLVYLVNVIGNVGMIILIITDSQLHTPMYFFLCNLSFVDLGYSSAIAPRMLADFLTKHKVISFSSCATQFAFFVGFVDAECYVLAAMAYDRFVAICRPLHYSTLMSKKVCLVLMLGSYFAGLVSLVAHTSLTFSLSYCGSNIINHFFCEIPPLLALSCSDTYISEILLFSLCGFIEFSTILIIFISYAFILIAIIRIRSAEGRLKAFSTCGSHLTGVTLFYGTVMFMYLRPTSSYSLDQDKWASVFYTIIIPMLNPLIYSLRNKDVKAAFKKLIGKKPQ
# Procedure, shortened: as §1
# Or5p80 (Mus musculus) = molecular target: T4, Or5p80 (Mus musculus) (UniProt Q8VG42)
# T4 sequence (whole entry): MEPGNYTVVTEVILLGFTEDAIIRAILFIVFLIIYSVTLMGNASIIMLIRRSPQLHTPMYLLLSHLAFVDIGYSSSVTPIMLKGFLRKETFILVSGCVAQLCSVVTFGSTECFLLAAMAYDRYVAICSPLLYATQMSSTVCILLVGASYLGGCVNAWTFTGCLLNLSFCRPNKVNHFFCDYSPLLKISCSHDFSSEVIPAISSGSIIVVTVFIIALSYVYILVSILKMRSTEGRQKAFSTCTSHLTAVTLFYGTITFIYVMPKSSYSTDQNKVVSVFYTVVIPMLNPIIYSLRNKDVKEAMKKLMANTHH
# Procedure, shortened: as §1
# Or7a40 (Mus musculus) = molecular target: T5, Or7a40 (Mus musculus) (UniProt Q9JHB2)
# T5 sequence (whole entry): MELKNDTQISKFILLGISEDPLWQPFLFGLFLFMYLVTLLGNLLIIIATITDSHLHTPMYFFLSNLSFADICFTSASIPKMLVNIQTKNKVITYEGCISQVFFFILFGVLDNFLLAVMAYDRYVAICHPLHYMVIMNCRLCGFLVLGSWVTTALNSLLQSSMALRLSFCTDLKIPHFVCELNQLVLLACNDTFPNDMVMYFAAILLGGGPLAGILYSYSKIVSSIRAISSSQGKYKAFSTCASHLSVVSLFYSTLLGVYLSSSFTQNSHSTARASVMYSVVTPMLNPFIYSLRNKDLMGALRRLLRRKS
# Procedure, shortened: as §1
# UniProt A2ATE5 = molecular target: T6, UniProt A2ATE5
# T6 sequence (whole entry): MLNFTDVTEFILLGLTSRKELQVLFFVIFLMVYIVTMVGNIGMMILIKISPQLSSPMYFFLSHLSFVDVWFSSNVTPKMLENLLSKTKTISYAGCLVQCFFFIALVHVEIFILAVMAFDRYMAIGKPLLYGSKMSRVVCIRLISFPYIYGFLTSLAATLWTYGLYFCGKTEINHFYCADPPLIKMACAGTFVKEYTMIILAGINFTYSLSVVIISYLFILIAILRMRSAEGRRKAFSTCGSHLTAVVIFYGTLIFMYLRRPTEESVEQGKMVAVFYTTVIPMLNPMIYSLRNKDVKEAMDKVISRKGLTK
# Procedure, shortened: as §1
# UniProt A2AVB0 = molecular target: T7, UniProt A2AVB0
# T7 sequence (whole entry): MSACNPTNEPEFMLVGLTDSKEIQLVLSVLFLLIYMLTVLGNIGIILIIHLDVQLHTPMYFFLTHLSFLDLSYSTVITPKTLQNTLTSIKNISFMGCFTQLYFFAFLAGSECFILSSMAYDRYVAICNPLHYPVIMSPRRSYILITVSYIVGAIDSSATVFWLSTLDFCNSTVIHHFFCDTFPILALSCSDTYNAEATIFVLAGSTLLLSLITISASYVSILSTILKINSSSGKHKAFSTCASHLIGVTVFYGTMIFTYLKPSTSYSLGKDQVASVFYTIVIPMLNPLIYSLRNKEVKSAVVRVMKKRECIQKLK
# Procedure, shortened: as §1
# UniProt A2AVB5 = molecular target: T8, UniProt A2AVB5
# T8 sequence (whole entry): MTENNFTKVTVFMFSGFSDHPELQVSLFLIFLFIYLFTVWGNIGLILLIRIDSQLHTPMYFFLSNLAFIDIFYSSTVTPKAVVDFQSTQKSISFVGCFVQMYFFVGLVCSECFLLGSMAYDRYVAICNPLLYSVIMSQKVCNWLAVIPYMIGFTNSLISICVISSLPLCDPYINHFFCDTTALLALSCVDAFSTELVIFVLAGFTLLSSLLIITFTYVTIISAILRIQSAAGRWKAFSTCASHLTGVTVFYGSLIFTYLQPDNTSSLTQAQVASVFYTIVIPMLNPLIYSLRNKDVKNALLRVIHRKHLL
# Procedure, shortened: as §1
# 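Note: active if original authors judged signal statistically different from baseline.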
# Chain of Or5p57 (Mus musculus) (Q8VEZ0 whole entry): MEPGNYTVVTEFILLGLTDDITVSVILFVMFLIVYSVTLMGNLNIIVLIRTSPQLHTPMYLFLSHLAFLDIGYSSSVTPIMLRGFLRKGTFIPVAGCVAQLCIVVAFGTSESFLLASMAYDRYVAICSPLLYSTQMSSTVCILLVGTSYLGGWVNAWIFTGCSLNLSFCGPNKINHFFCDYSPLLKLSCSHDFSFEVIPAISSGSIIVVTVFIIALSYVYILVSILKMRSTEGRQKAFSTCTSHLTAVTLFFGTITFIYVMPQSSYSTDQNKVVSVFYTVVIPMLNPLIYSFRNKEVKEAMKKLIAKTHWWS
smiles,measurement,setting,value
O=C(O)CCCCCCCBr,odorant receptor agonist call,Or5p57 (Mus musculus),inactive
Cc1c([N+](=O)[O-])c(C)c([N+](=O)[O-])c(C(C)(C)C)c1[N+](=O)[O-],odorant receptor agonist call,Or5an6 (Mus musculus),active
C=CCOC(=O)Cc1ccccc1,odorant receptor agonist call,Or1m1 (Mus musculus),inactive
same,odorant receptor agonist call,Or2c1 (Mus musculus),active
same,odorant receptor agonist call,Or5ar1 (Mus musculus),inactive
same,odorant receptor agonist call,Or5p80 (Mus musculus),inactive
same,odorant receptor agonist call,Or7a40 (Mus musculus),inactive
same,odorant receptor agonist call,UniProt A2ATE5,inactive
same,odorant receptor agonist call,UniProt A2AVB0,inactive
same,odorant receptor agonist call,UniProt A2AVB5,inactive
Cc1ccc(OC(=O)Cc2ccccc2)cc1,odorant receptor agonist call,Or1m1 (Mus musculus),inactive
same,odorant receptor agonist call,Or5ar1 (Mus musculus),inactive
same,odorant receptor agonist call,UniProt A2ATE5,inactive
same,odorant receptor agonist call,UniProt A2AVB0,inactive
O=c1cc(O)c2ccccc2o1,odorant receptor agonist call,Or1m1 (Mus musculus),inactive
same,odorant receptor agonist call,Or2c1 (Mus musculus),inactive
same,odorant receptor agonist call,Or5ar1 (Mus musculus),inactive
same,odorant receptor agonist call,Or5p80 (Mus musculus),inactive
same,odorant receptor agonist call,Or7a40 (Mus musculus),inactive
same,odorant receptor agonist call,UniProt A2ATE5,inactive
same,odorant receptor agonist call,UniProt A2AVB0,inactive
same,odorant receptor agonist call,UniProt A2AVB5,inactive
CCCCC(Br)C(=O)O (configuration not stated),odorant receptor agonist call,Or1m1 (Mus musculus),inactive
same,odorant receptor agonist call,Or5ar1 (Mus musculus),inactive
same,odorant receptor agonist call,UniProt A2ATE5,inactive
same,odorant receptor agonist call,UniProt A2AVB0,inactive
C=CCc1ccccc1,odorant receptor agonist call,Or2c1 (Mus musculus),active
same,odorant receptor agonist call,Or5ar1 (Mus musculus),inactive
same,odorant receptor agonist call,Or5p80 (Mus musculus),inactive
same,odorant receptor agonist call,Or7a40 (Mus musculus),inactive
same,odorant receptor agonist call,UniProt A2AVB5,inactive
OCc1ccc2c(c1)OCO2,odorant receptor agonist call,Or1m1 (Mus musculus),inactive
same,odorant receptor agonist call,Or5ar1 (Mus musculus),inactive
same,odorant receptor agonist call,UniProt A2ATE5,inactive
same,odorant receptor agonist call,UniProt A2AVB0,inactive
COc1ccc(C=O)cc1,odorant receptor agonist call,Or1m1 (Mus musculus),inactive
same,odorant receptor agonist call,Or5ar1 (Mus musculus),inactive
same,odorant receptor agonist call,UniProt A2ATE5,inactive
same,odorant receptor agonist call,UniProt A2AVB0,inactive
CCC1CCC(=O)O1 (configuration not stated),odorant receptor agonist call,Or2c1 (Mus musculus),inactive
same,odorant receptor agonist call,Or5ar1 (Mus musculus),inactive
same,odorant receptor agonist call,Or5p80 (Mus musculus),inactive
same,odorant receptor agonist call,Or7a40 (Mus musculus),inactive
same,odorant receptor agonist call,UniProt A2AVB5,inactive
CSSC,odorant receptor agonist call,Or1m1 (Mus musculus),inactive
same,odorant receptor agonist call,Or5ar1 (Mus musculus),inactive
same,odorant receptor agonist call,UniProt A2ATE5,inactive
same,odorant receptor agonist call,UniProt A2AVB0,inactive
C=C(C)C1CC=C(C=O)CC1 (configuration not stated),odorant receptor agonist call,Or1m1 (Mus musculus),inactive
same,odorant receptor agonist call,Or5ar1 (Mus musculus),inactive
same,odorant receptor agonist call,UniProt A2ATE5,inactive
same,odorant receptor agonist call,UniProt A2AVB0,inactive
O=Cc1ccc2c(c1)OCO2,odorant receptor agonist call,Or1m1 (Mus musculus),inactive
same,odorant receptor agonist call,Or5ar1 (Mus musculus),inactive
same,odorant receptor agonist call,UniProt A2ATE5,inactive
same,odorant receptor agonist call,UniProt A2AVB0,inactive
O=CC=Cc1ccccc1,odorant receptor agonist call,Or1m1 (Mus musculus),inactive
same,odorant receptor agonist call,Or5ar1 (Mus musculus),inactive
same,odorant receptor agonist call,UniProt A2ATE5,inactive
same,odorant receptor agonist call,UniProt A2AVB0,inactive
O=Cc1ccccc1,odorant receptor agonist call,Or1m1 (Mus musculus),inactive
same,odorant receptor agonist call,Or5ar1 (Mus musculus),inactive
same,odorant receptor agonist call,UniProt A2ATE5,inactive
same,odorant receptor agonist call,UniProt A2AVB0,inactive
CCCCCCC(Br)C(=O)O (configuration not stated),odorant receptor agonist call,Or1m1 (Mus musculus),inactive
same,odorant receptor agonist call,Or5ar1 (Mus musculus),inactive
same,odorant receptor agonist call,UniProt A2ATE5,inactive
same,odorant receptor agonist call,UniProt A2AVB0,inactive
CC(C=O)Cc1ccc2c(c1)OCO2 (configuration not stated),odorant receptor agonist call,Or1m1 (Mus musculus),inactive
same,odorant receptor agonist call,Or5ar1 (Mus musculus),inactive
same,odorant receptor agonist call,UniProt A2ATE5,inactive
same,odorant receptor agonist call,UniProt A2AVB0,inactive
Oc1ccccc1Br,odorant receptor agonist call,Or1m1 (Mus musculus),inactive
same,odorant receptor agonist call,Or5ar1 (Mus musculus),inactive
same,odorant receptor agonist call,UniProt A2ATE5,inactive
same,odorant receptor agonist call,UniProt A2AVB0,inactive
CC(=O)c1cc(C(C)(C)C)cc2c1CCC2(C)C,odorant receptor agonist call,Or5an6 (Mus musculus),active
